From ChEMBL document CHEMBL3259611, “Suppression of inflammatory responses by handelin, a guaianolide dimer from Chrysanthemum boreale, via downregulation of NF-κB signaling and pro-inflammatory cytokine production” (J Nat Prod, 2014)
Activity calls are given as the source filed them. No cut-off for these calls is given here.

Legend:
RAW264.7 [1] = experiment: Antiinflammatory activity in mouse RAW264.7 cells assessed as inhibition of LPS-induced nitric oxide production at 20 uM administered 30 mins prior to LPS challenge measured after 20 hrs by Griess assay relative to control; format: functional
Outline: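 RAW 264.7 cells at 3 × 10^5 cells/mL in phenol red-free 10% FBS DMEM, pretreated for 30 min, then given 1 μg/mL LPS for 20 h. Nitrite in the medium was read by Griess reaction at 540 nm against a sodium nitrite standard curve. % inhibition was calculated versus vehicle control, and IC50 by nonlinear regression. Mean ± SD of triplicates.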

RAW264.7 [2] = experiment: Inhibition of LPS-induced NFkappaB transcriptional activity in mouse RAW264.7 cells assessed as reduction of phosphorylated IkappaB-alpha level at 10 uM after 30 mins by Western blotting analysis relative to control; format: cell-based
Outline: (§1)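 Macrophages were exposed to compound for 30 min before LPS stimulation, with proteins extracted 30 min later. Nuclear extracts were prepared in Tris/KCl/NP-40 lysis buffer, then 420 mM NaCl buffer, and the cytosolic fraction was kept for IκB-α. Western blot on PVDF with ECL detection. Tests in triplicate; representative of three separate experiments.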

RAW264.7 [3] = experiment: Antiinflammatory activity in mouse RAW264.7 cells assessed as inhibition LPS-induced miR-155 mRNA expression after 8 hrs by RT-PCR analysis; format: functional, cell-based
Outline: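 LPS-stimulated RAW 264.7 cells, with or without compound, for 8 h. miR-155 measured by TaqMan qRT-PCR on 10 ng RNA, with stem-loop primer RT at 16 °C 30 min, 42 °C 30 min, 85 °C 5 min. Expression given as a ratio to β-actin. Mean ± SD of triplicates.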

Rattus norvegicus [4] = experiment: Antiinflammatory activity in rat paw edema model assessed as inhibition of carrageenan-induced IL-1beta protein expression in paw tissue at 20 mg/kg, po administered 30 mins prior to carrageenan challenge measured after 6 hrs by Western blotting analysis relative to vehicle-treated control; format: functional, organism-based; parameters: dose 20 mg/kg
Outline: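 SD rats received compound orally in 0.5% CMC-Na 30 min before subplantar injection of 0.1 mL 1% carrageenan in saline. Paws were removed at 6 h, homogenized, and iNOS, COX-2 and IL-1β were assessed by Western blot. Triplicate, representative of three experiments.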

Mus musculus [5] = experiment: Antiinflammatory activity in ICR mouse ear edema model assessed as inhibition of TPA-induced COX2 protein expression in ear tissue at 10 to 20 mg/kg, po administered 30 mins prior to TPA challenge measured after 4 hrs by Western blotting analysis relative to vehicle-treated control; format: functional, organism-based
Outline: (§2)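 ICR mice (male, 18−20 g, 5 weeks old) dosed orally 30 min before TPA (1.0 μg in 20 μL acetone) was applied to inner and outer surfaces of the right ear. Killed by cervical dislocation after 4 h. Edema taken as the weight of a 5 mm punch biopsy of the right ear over the left. Ear homogenates were Western blotted for iNOS, COX-2 and IL-1β.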

Mus musculus [6] = experiment: Antiinflammatory activity in ICR mouse ear edema model assessed as inhibition of TPA-induced IL-1beta protein expression in ear tissue at 10 to 20 mg/kg, po administered 30 mins prior to TPA challenge measured after 4 hrs by Western blotting analysis relative to vehicle-treated control; format: functional, organism-based; outline: as §2
[7] = molecular target: Transcription factor p65 (Mus musculus) (UniProt Q04207); experiment: Inhibition of LPS-induced NFkappaB P65 protein nuclear translocation in mouse RAW264.7 cells at 40 uM after 30 mins by Western blotting analysis relative to control; format: cell-based; outline: as §1
RAW264.7 [8] = experiment: Inhibition of LPS-induced NFkappaB transcriptional activity in mouse RAW264.7 cells assessed as reduction of phosphorylated IkappaB-alpha level at 40 uM after 30 mins by Western blotting analysis relative to control; format: cell-based; outline: as §1
RAW264.7 [9] = experiment: Inhibition of LPS-induced NFkappaB transcriptional activity in mouse RAW264.7 cells assessed as […] at 10 uM after 30 mins by Western blotting analysis relative to control; format: cell-based; outline: as §1
[10] = molecular target: T1, Nuclear factor NF-kappa-B p105 subunit (Mus musculus) (UniProt P25799); experiment: Inhibition of LPS-induced NF-kappaB p50 binding to DNA in mouse RAW264.7 cells at 10 to 40 uM after 1.5 hrs by spectrophotometry in presence of mutant oligonucleotide; format: cell-based
T1 sequence (whole entry): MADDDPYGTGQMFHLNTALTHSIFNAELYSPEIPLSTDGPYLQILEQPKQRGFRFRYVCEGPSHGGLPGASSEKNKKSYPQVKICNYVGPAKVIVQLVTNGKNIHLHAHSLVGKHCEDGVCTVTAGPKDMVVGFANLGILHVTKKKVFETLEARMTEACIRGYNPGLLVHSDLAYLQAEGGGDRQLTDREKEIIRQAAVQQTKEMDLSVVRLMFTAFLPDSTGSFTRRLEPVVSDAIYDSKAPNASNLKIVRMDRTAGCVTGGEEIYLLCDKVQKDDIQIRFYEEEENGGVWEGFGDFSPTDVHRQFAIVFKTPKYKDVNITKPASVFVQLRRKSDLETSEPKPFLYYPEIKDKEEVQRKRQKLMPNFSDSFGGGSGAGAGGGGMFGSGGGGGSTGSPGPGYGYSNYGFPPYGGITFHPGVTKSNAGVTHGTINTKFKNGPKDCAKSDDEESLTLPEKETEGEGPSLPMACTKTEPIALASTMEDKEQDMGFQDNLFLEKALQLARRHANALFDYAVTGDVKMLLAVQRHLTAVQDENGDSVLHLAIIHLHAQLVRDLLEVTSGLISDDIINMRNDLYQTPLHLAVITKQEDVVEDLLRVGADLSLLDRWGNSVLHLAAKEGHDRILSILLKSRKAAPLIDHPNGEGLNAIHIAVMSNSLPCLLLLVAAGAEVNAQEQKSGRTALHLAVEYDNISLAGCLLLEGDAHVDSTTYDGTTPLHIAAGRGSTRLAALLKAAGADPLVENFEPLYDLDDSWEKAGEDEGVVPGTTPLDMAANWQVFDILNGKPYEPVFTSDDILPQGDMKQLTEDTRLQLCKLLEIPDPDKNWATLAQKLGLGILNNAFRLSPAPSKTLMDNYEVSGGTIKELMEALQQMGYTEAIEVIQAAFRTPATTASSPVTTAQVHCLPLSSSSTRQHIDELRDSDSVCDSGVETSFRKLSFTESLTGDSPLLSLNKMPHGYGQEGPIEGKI

RAW264.7 [11] = experiment: Antiinflammatory activity in mouse RAW264.7 cells assessed as inhibition LPS-induced TNF-alpha protein expression at 20 uM after 4 hrs by Western blotting analysis relative to control; format: functional
RAW264.7 [12] = experiment: Antiinflammatory activity in mouse RAW264.7 cells assessed as inhibition of LPS-induced COX2 protein expression after 16 hrs by Western blotting analysis
Rattus norvegicus [13] = experiment: Antiinflammatory activity in po dosed rat paw edema model assessed as inhibition of carrageenan-induced serum IL-1beta production administered 30 mins prior to carrageenan challenge measured after 6 hrs by ELISA relative to vehicle-treated control

Sequence of Transcription factor p65 (Mus musculus) (Q04207 whole entry): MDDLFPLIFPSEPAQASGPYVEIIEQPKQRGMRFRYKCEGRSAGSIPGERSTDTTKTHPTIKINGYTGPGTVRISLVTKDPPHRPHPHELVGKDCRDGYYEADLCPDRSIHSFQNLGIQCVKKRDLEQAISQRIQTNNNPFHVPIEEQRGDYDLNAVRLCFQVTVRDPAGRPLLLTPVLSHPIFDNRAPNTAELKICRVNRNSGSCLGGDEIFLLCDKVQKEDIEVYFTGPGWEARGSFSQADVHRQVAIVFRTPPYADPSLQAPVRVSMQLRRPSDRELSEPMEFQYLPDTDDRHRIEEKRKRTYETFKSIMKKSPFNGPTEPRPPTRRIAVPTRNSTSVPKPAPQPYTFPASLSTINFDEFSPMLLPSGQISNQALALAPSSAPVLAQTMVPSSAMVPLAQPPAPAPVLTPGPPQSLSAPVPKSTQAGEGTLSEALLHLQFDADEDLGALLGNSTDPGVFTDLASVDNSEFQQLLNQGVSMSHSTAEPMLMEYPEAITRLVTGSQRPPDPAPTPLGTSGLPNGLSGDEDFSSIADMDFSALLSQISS

Q: What does the source list for C=C1C(=O)O[C@@H]2[C@@H]3[C@@]4(C=C[C@@]3(C)[C@]3(C4)C(=O)O[C@@H]4[C@H]5C(C)=CC[C@H]5[C@](C)(O)C[C@H](OC(C)=O)[C@H]43)[C@](C)(O)CC[C@@H]12?
A: inhibition (INH) (RAW264.7 [1]): >84%; inhibition (RAW264.7 [2]): Active; inhibition (RAW264.7 [3]): Active; inhibition (Rattus norvegicus [4]): Active; inhibition (Mus musculus [5]): Active; inhibition (Mus musculus [6]): Active; fold change (FC) [7]: 0.49; fold change (FC) (RAW264.7 [8]): 0.44; fold change (FC) (RAW264.7 [9]): 1.91; inhibition [10]: Active; fold change (FC) (RAW264.7 [11]): 0.76; inhibition (RAW264.7 [12]): Dose-dependent effect; inhibition (Rattus norvegicus [13]): Dose-dependent effect
